# Screening data (PubChem)
# An excerpt weighted towards active compounds, which were near 1.6% of everything screened.
# FLuc stim CS: firefly luciferase counter-screen for stimulation assays. activation factor at 10 µM. AID 1027. 200,000 tested, under 10 active. ATPlite luciferase biochemical, luminescence, 10 min; 0 = ATP-free wells, 1 = DMSO control. P08659;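 active = luciferase activation factor, scaled between plate controls, of at least 2 with compound at 10 µM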
# Target sequence (P08659 whole entry, looked up): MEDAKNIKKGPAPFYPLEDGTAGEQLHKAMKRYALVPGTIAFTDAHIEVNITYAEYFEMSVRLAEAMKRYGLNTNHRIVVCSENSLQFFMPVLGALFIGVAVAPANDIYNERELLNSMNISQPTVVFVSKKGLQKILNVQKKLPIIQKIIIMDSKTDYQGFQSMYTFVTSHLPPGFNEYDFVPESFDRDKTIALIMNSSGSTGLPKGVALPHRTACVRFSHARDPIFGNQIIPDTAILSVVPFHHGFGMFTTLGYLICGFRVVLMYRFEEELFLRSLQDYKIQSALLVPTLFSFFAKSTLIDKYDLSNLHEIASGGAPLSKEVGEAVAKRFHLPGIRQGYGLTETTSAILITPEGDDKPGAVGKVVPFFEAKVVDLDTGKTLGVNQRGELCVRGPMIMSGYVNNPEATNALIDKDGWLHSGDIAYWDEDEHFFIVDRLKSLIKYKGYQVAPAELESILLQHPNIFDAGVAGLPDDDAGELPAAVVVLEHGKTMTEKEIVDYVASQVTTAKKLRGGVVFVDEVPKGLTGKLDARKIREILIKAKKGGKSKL
#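 Assay system: Luciferase/luciferin reagent mix; Medium: PBS as buffer for the ATP substrate; Dosing: test compounds dosed from 2 mM stocks in 100% DMSO; Times: 10 min, room temperature; Signal: luminescence from luciferase reaction; Read-out: luciferase activation; Controls: No-ATP low control, compound-free enzyme-plus-ATP high control.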
# PPC-1+TRAIL kill: kills PPC-1 cancer cells in the presence of TRAIL; actives 0.41% (n = 220,000); cell killing (% activity), % at 4 µM or 5 µM; PPC-1 cells + TRAIL, ATPLite viability luminescence;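 active = cell killing above 50% in the first pass at 4 µM, then a duplicate retest at 5 µM averaging 50% or more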;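 also: plate controls were cells with TRAIL plus DMSO for no effect and medium-only wells lacking cells for full effect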
# C8 TRAIL sens: caspase-8 TRAIL sensitization. NB7+C8 cells + TRAIL, ATPlite viability luminescence. inhibition (viability loss, TRAIL sensitization), % at 10 µM. actives 1% (n = 360,000). AID 624354;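 active = compounds causing at least 50% loss of cell viability in the single-dose screen, relative to plate controls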
# FLuc inh counter: Photinus pyralis luciferase inhibition counter-screen; inhibition, % at 10 µM; ATPLite firefly luciferase biochemical luminescence, 10 min; actives 1.5% (n = 200,000); P08659;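 active = inhibition above about 50% when tested at 10 µM, limit read from the data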
# Active calls of the source: *; · = no result shown.
SMILES,FLuc stim CS,PPC-1+TRAIL kill,C8 TRAIL sens,FLuc inh counter
Cc1cccc(/C(N)=N/OC(=O)c2ccc3c(c2)OCO3)c1,0,24,34,97*
C(=N\c1nc2ccccc2n1CCN1CCCCC1)/c1cccs1,1,7,-7,-5
FC(F)(F)c1ccc(Cl)c(N/N=C/c2ccc(N3CCOCC3)s2)c1,1,16,-4,-5
O=C(Nc1ccccc1C(=O)O)c1ccc(Cl)c(S(=O)(=O)N2CCOCC2)c1,0.4,33,26,60*
CCOC(=O)c1cc2c(C)n(-c3ccc(C)cc3)c(C)c2ccc1=O,0.2,-4,59*,84*
CCOC(=O)c1sc(NC(=O)c2cccc(S(=O)(=O)N3CCc4ccccc43)c2)c(C#N)c1C,·,18,46*,·
O=C(/C=C/Nc1ccc(F)cc1Br)c1ccccc1,0,85*,95*,96*
C[C@H](CO)N1C[C@H](C)[C@@H](CN(C)Cc2ccncc2)Oc2ccc(NC(=O)Cn3cnnn3)cc2C1=O,·,·,-16,·
COCC(=O)Nc1nnc(-c2ccc(C(C)(C)C)cc2)s1,0.4,44,39,60*
Cc1ccc2nc3sc(C(=O)N4CCOCC4)c(N)c3cc2c1,0.2,-10,-10,81*
Cc1ccc2c(c1)Cc1nc3ccccc3nc1-2,0.1,50,59*,87*
CN[C@H]1C[C@H]2c3cc(-c4ccccc4)ccc3CCN2C(=O)[C@H]1[C@H](C)O,·,·,-12,·
Cc1cc(C)c(NC(=O)CNC(=O)CN(C)Cc2ccc(Br)s2)c(C)c1,·,·,-3,·
O=C(c1ccc(N2CCOCC2)cc1)c1cccs1,0.3,24,37,66*
Nc1c2c(nn1-c1ccc(F)cc1)CSC2,·,·,10,·
CC(=O)Nc1cc(C(=O)N2CCc3ccccc3C2)ccc1Sc1ccc(Cl)cc1,1,-8,3,-5
Cc1cc(S(=O)(=O)N2CCOCC2)ccc1OCC(=O)N1CCCC1,·,·,-5,·
Cn1c2ccccc2c2ccc3c(c21)C(=O)C=CC3=O,·,·,29,·
Cc1cc(C(=O)N/N=C/c2ccncc2)c(C)o1,·,1,-5,·
CC(C)c1ccc(NC2=CC(=O)CC(C)(C)C2)cc1,·,·,-10,·
O=C(NNC(=O)c1cc(OCC(F)(F)F)ccc1OCC(F)(F)F)c1ccc(Cl)c(Cl)c1,1.1,5,66*,-10
CCOC(=O)CNC(=O)CSc1nnc(NC(=O)c2ccccc2Cl)s1,0.3,40,44,69*
CC(C)(C)Cc1c(-c2ccc(F)cc2)nc2ccc(Br)cn12,·,·,8,·
CC(=O)Nc1ccc(NC(=O)c2c(C)nc3ccccn23)cc1,1,4,13,-3
CC(=O)c1cccc(NC(=O)C2Cc3c(-c4cccc(C(C)=O)c4)ccnc3O2)c1 (configuration not stated),·,·,13,·
SMILES,FLuc stim CS,PPC-1+TRAIL kill,C8 TRAIL sens,FLuc inh counter
CC(C)(C)N1CC(C(=O)Nc2ccc(C(N)=O)cc2)CC1=O (configuration not stated),·,·,2,·
O=C(Nc1nccs1)c1sc2ccccc2c1Cl,0.1,39,74*,85*
Cc1ccc(-n2c(C)cc(C(=O)CSc3nncs3)c2C)cc1,0.5,21,36,54*
CN(C)c1ccc(/C=C/C(=O)c2ccccc2O)cc1,0.3,14,14,66*
CC/C(=N/N=C(/CC)c1ccc(O)cc1)c1ccc(O)cc1,·,·,3,·
CCN(CC)C(=O)[C@H]1C[C@H](CC(=O)NCCCOC)C(=O)N2CCc3c([nH]c4cc(CCC(=O)N(C)C)ccc34)[C@]12C,·,·,5,·
CN(C)c1ccc(/C=C/c2nc3ccccc3c(=O)[nH]2)cc1,·,·,91*,·
CC(=O)N1CCN(C(=S)Nc2ccc(SC(F)F)cc2)CC1,1,23,-1,-4
CCCn1c(/C=N/Nc2nc3ccccc3[nH]2)nc2ccccc21,0.9,-2,26,10
O=C(N/N=C/C1CCCCC1)c1cc(Cl)ccc1O,0.5,11,-17,50*
CN1/C(=C/c2cccc[n+]2CCO)Sc2ccccc21,·,·,4,·
CC1CCN(c2ccc(NC(=O)c3ccc([N+](=O)[O-])o3)cc2)CC1,·,·,94*,·
C(=N\Nc1nc2ccccc2[nH]1)/c1ccc2c(c1)OCO2,0.5,22,4,55*
CCN(CC)S(=O)(=O)c1ccc(C(=O)OCC(=O)Nc2ccc(-c3nc4ccc(C)cc4s3)cc2)cc1,0.7,28,75*,33
CC(C)OC(=O)c1ccc(NCc2cc(O)ccc2O)cc1,·,·,73*,·
CCOC(=O)c1c(C)oc(=O)c(CC)c1O,·,·,0,·
Cc1ccc(N/C=C/C(=O)c2ccc(C)cc2)cc1,0.5,24,32,51*
O=C(NNC(=O)c1ccco1)c1csc(N2CCOCC2)n1,·,·,-3,·
CC1=CC(C)(C(Cl)(Cl)Cl)C(C)=CC1=NO (configuration not stated),·,·,1,·
O=C(Nc1cccc(-n2cnnn2)c1)c1ccc(C(F)(F)F)cc1,·,·,49*,·
CC(=O)Nc1cc2nn(-c3ccccc3)nc2cc1Cl,0.4,-1,43,56*
Cc1nc2ccccn2c1C(=O)Nc1ccc2c(c1)OCCO2,0.5,27,25,54*
Cc1ccsc1/C=N/Nc1cccc(C(=O)O)c1,0.4,1,16,59*
Cc1ccc(C2C(C#N)=C(N)Oc3cc4c(cc32)OCO4)cc1 (configuration not stated),1,8,0,3
CCOC(=O)N=Nc1c(O)n(CC(=O)OC)c2ccccc12,1,15,-1,-2
